Data as given in ChEMBL document CHEMBL1159009, “Anti-influenza virus effect of some propolis constituents and their analogues (esters of substituted cinnamic acids)” (J Nat Prod, 1992).
In brackets after ≈: the same amount, converted by molar mass.

How the values were obtained:
Influenza A virus H3N2 [1] = assay: microbe, parasite or virus in culture; format: functional, Influenza A virus (A/Hong Kong/1/1968(H3N2)), Chorioallantoic membrane; conditions: 48 h
Influenza A virus = assay: microbe, parasite or virus in culture; format: functional, Chorioallantoic membrane; conditions: A/Puerto Rico/8/1934(H1N1), 48 h
[2] = Toxicity in hen chorioallantoic membrane assessed as maximum tolerable concentration causing no morphological changes; design: species or system Gallus gallus; conditions: chicken, read-out: Activity
In short: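 Surviving chorioallantoic membrane cultures (membranes only) from 11-13-day-old embryonated hen's eggs were exposed to increasing concentrations and followed for 72 h. MTC was the highest concentration causing no morphological changes in the CAM.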

Influenza A virus H3N2 [3] = format: functional, Influenza A virus (A/Hong Kong/1/1968(H3N2)), Chorioallantoic membrane
Influenza A virus H3N2 [4] = format: functional, Influenza A virus (A/Hong Kong/1/1968(H3N2)), Chorioallantoic membrane; remark: listed apart in the source
Influenza A virus H3N2 [5] = format: functional, Influenza A virus (A/Hong Kong/1/1968(H3N2)), Chorioallantoic membrane; remark: listed apart in the source
Influenza A virus H3N2 [6] = format: functional, Influenza A virus (A/Hong Kong/1/1968(H3N2)), Chorioallantoic membrane; remark: listed apart in the source
Influenza A virus H3N2 [7] = format: functional, Influenza A virus (A/Hong Kong/1/1968(H3N2)), Chorioallantoic membrane; remark: listed apart in the source
Influenza A virus H3N2 [8] = format: functional, Influenza A virus (A/Hong Kong/1/1968(H3N2)), Chorioallantoic membrane; remark: listed apart in the source
Influenza A virus H3N2 [9] = format: functional, Influenza A virus (A/Hong Kong/1/1968(H3N2)), Chorioallantoic membrane; remark: listed apart in the source
Influenza A virus H3N2 [10] = assay: Antiviral activity against influenza A virus (A/Hong Kong/1/1968(H3N2)) infected in hen eggs assessed as hemagglutinination titre level at 1 mg/ml; format: functional
In short: (§1)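 11-day-old embryonated hen's eggs received 0.2 ml of substance 1 h before infection with A/Hong Kong/1/68 (H3N2) from allantoic fluid. Read-out was the mean geometrical hemagglutination titer, compared with a virus control for each dose.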

Influenza A virus H3N2 [11] = assay: Antiviral activity against influenza A virus (A/Hong Kong/1/1968(H3N2)) infected in hen eggs assessed as hemagglutinination titre level at 2.5 mg/ml; format: functional
In short: as §1

Influenza A virus H3N2 [12] = assay: Antiviral activity against influenza A virus (A/Hong Kong/1/1968(H3N2)) infected in hen eggs assessed as hemagglutinination titre level at 5 mg/ml; format: functional
In short: as §1

[13] = Toxicity in hen egg assessed as maximum tolerable concentration causing no morphological changes; design: species or system Gallus gallus; conditions: chicken, read-out: Activity

COc1cc(/C=C/C(=O)OCCc2ccccc2)ccc1O
MIC (Influenza A virus H3N2 [1]): > 50 µg/mL
MIC (Influenza A virus): > 50 µg/mL
MNTC [2]: 50 µg/mL

CC(C)CCOC(=O)/C=C/c1ccc(O)c(O)c1
MIC (Influenza A virus H3N2 [1]): 25 µg/mL (≈ 99.9 µM)
MIC (Influenza A virus): 25 µg/mL (≈ 99.9 µM)
MNTC [2]: 50 µg/mL

O=C(/C=C/c1ccc(O)c(O)c1)OCc1ccccc1 [BENZYL CAFFEATE]
MIC (Influenza A virus H3N2 [1]): 25 µg/mL (≈ 92.5 µM)
MIC (Influenza A virus): > 50 µg/mL
MNTC [2]: 50 µg/mL

COc1cc(/C=C/C(=O)OCc2ccccc2)ccc1O [BENZYL FERULATE]
MIC (Influenza A virus H3N2 [1]): > 50 µg/mL
MIC (Influenza A virus): > 50 µg/mL
MNTC [2]: 50 µg/mL

O=C(/C=C/c1ccc(O)c(O)c1)OCCc1ccccc1 [CAFFEIC ACID PHENETHYL ESTER]
MIC (Influenza A virus H3N2 [1]): 25 µg/mL (≈ 87.9 µM)
MIC (Influenza A virus): 50 µg/mL (≈ 176 µM)
MNTC [2]: 50 µg/mL

COc1cc(/C=C/C(=O)OCCC(C)C)ccc1O [ISOPENTYL FERULATE]
MIC (Influenza A virus H3N2 [1]): 50 µg/mL (≈ 189 µM)
MIC (Influenza A virus): > 200 µg/mL
MNTC [2]: 400 µg/mL
log10CCID50 (Influenza A virus H3N2 [3]): 3
log10CCID50 (Influenza A virus H3N2 [4]): 1.5
log10CCID50 (Influenza A virus H3N2 [5]): 1.5
log10CCID50 (Influenza A virus H3N2 [6]): <1
deltalog10CCID50 (Influenza A virus H3N2 [7]): 2
deltalog10CCID50 (Influenza A virus H3N2 [8]): 2
deltalog10CCID50 (Influenza A virus H3N2 [9]): >2.5
Activity (Influenza A virus H3N2 [10]): 9.4
Activity (Influenza A virus H3N2 [11]): 7.35
Activity (Influenza A virus H3N2 [12]): 6.45
MNTC [13]: 10000 µg/mL
